Screening results deposited in PubChem by The Scripps Research Institute Molecular Screening Center.
GalR3 antagonist: antagonists of human GalR3; O60755; HEK293 GalR3-CNG cAMP membrane potential fluorescence; galR3 body fused to GalR1 C-terminus; inhibition, % at 3 µM; 360,000 tested, 0.44% active;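 active means inhibition above the screen-wide average plus 3 SD, cut at about 13% in these data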;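 further: forskolin and galanin both at EC90 stimulate the cells; cAMP rise reported by CNG channel membrane potential dye signal; 0% = forskolin plus galanin with DMSO and 100% = forskolin alone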
Target sequence (O60755 1-299 limits assumed): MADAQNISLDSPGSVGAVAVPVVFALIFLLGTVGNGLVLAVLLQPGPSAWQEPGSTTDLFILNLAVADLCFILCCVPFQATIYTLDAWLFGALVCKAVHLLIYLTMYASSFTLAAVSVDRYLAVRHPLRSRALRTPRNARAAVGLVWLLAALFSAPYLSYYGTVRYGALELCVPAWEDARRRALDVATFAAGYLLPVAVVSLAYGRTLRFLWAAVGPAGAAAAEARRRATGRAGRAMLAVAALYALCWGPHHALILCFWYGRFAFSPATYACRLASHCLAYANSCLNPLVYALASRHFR
CHO parental Ca: counter-screen: ATP calcium response change in parental CHO cells. inhibition, % at 5.6 µM. AID 463079. parental CHO-K1, ATP-induced calcium, Fluo-8 fluorescence. 330,000 tested, 0.63% active;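 active means inhibition above that plate's mean sample inhibition plus 3 SD, cut at about 26% in these data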;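 further: 0% = ATP-challenged DMSO wells and 100% = DMSO wells without ATP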
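Assay system: untransfected parental CHO cell line. Also added: ATP agonist challenge. Dosing: one dose, 5.6 µM nominal. Measured by: Fluo-8 fluorescence. Read-out: % inhibition. Benchmarks: ATP wells versus no-ATP DMSO wells. Repeats: no replicates.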
OX1R antag-1: antagonists of human orexin 1 receptor; O43613; CHO/OX1R cells, Fluo-8 calcium fluorescence, orexin A; 330,000 tested, 0.43% active; inhibition, % at 5 µM; AID 434989;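 active means inhibition above its plate's threshold, mean inhibition of all tested compounds on the plate plus 3 SD, cut at about 37% in these data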;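 further: 0% = orexin A challenge wells and 100% = SB-334867-A antagonist wells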
OX1R antag-2: OX1R (human) antagonism; O43613; OX1R-expressing cells, FRET antagonist read-out; inhibition, % at 6.6 µM; 330,000 tested, 1.8% active; in the data active means inhibition mostly above about 38%, no sharp cut-off; inactive means mostly below about 40%;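 further: 0% = agonist challenge alone and 100% = reference antagonist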
TAAR1 antag: human TAAR1 antagonism | Q96RJ0 | CHO RD-HGA16 TAAR1, Fluo-8 calcium fluorescence, antagonist | inhibition, % at 3 µM | 360,000 tested, 1.5% active;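 active means inhibition above a per-plate cutoff, the mean inhibition of test compounds on that plate plus 3 SD, cut at about 49% in these data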;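 further: 0% = DMSO plus EC80 beta-PEA response and 100% = DMSO alone without agonist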
Target sequence (Q96RJ0 whole entry, looked up): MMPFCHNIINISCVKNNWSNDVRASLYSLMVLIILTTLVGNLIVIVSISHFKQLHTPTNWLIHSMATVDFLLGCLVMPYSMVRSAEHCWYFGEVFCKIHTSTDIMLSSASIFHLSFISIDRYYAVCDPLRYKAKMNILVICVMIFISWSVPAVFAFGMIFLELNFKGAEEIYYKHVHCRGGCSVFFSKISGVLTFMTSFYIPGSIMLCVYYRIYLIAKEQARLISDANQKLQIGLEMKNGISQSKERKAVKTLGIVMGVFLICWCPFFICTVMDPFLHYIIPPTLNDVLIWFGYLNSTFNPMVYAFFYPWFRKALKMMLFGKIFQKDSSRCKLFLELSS
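System: RD-HGA16 CHO cells with stable hTAAR1 and Gα16 | Probe or stimulus: EC80 β-phenethylamine stimulus | Dosing: 3 µM, single point | Times: Dye loading 75 min at 37 °C, then 30 min room temperature | Measured by: Fluo-8 calcium-sensitive fluorescence | Read-out basis: % inhibition of agonist calcium response | Replicates: n of 1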
TAAR1 agonist: agonists of human TAAR1; Q96RJ0; CHO RD-HGA16 TAAR1, Fluo-8 calcium fluorescence; vehicle wells 0%, saturating PEA agonist 100%; activation, % at 3 µM; 360,000 tested, 0.99% active; AID 624467;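 active means activation above the mean activation of all test compounds in the run plus 3 SD, cut at about 38% in these data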
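Benchmarks: low control DMSO, high control PEA (EC100); System: CHO RD-HGA16 cells carrying human TAAR1 plus Gα16; Detection: Fluo-8 fluorescence, 5 s baseline then 140 s kinetic read; Schedule: 17-24 h plating, Fluo-8 75 min 37 °C, 30 min RT; Read-out basis: % activation from peak over basal fluorescence ratio, DMSO-to-PEA scaled.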
The depositor's hits bear a star; / = no result shown. Compounds with a hit are over-represented: about 4.3% of the library has one in this group of screens.

SMILES | GalR3 antagonist | CHO parental Ca | OX1R antag-1 | OX1R antag-2 | TAAR1 antag | TAAR1 agonist
CCCCNC(=O)C1c2ccccc2OCC(=O)N1C1CC1 (stereo not drawn) | -6 | / | / | / | 3 | 1
Cc1c(CN2CCC(CO)(CCOc3ccccc3)CC2)[nH]c2c(Cl)cccc12 | -1 | 24 | -7 | 2 | 26 | 41*
CCc1nc2ccc(C(=O)NCc3ccccc3OC)cn2c1N(C)Cc1ccc(OC)cc1 | -5 | / | / | / | 51* | -3
CN(C)S(=O)(=O)n1cnc([C@@H]2[C@@H]3C(=O)OC[C@@H]3C[C@]23N=CN(Cc2ccccc2)C3=O)c1 | 0 | -4 | -18 | 6 | 10 | 1
O=C(c1ccc(Cl)cc1)N1CCN(CCc2ccccn2)CC1 | -3 | / | / | / | -15 | 2
COc1ccc(C(NC(=O)C2CCN(C/C=C/c3ccc(OC(C)=O)c(OC)c3)CC2)c2ccccn2)cc1 (stereo not drawn) | -8 | / | / | / | -8 | 2
N#Cc1ccc(NC(=O)CNc2cc(S(=O)(=O)N3CCOCC3)ccc2NCC2CCCO2)cc1 (stereo not drawn) | -1 | 39* | -24 | -2 | 4 | 0
Cc1cc(C)c(C(=O)CC(=O)c2cccnc2)c(C)c1 | -5 | / | / | / | -31 | 8
Cc1ccccc1-c1cc2c(nn1)-c1ccccc1C2=O | 2 | -38 | -14 | 72* | -10 | 13
OC(c1ccccc1)(c1ccccc1)C1CCN(CCCOc2ccc3c(c2)CCCC3)CC1 | -8 | / | / | / | 40 | 42*
Cc1cc(C)c(S(=O)(=O)Nc2cc(SCC(=O)O)c(O)c3ccccc23)cc1C | / | -17 | -15 | 58* | / | /
COc1cc(/C=C/C(=O)OCC(=O)N(C)Cc2ccccc2)ccc1O | -3 | -6 | -18 | 3 | 3 | 4
COC(=O)C(Cc1ccc(OC(=O)c2ccc(C(F)(F)F)cc2)cc1)N1Cc2ccccc2C1=O (stereo not drawn) | / | 40* | 36 | 11 | / | /
Cc1cccc(C)c1OCc1cn(CC(=O)c2ccc(O)cc2)nn1 | -6 | / | / | / | -10 | 0
O=C(CSc1nnnn1-c1ccccc1)Nc1ccc(Cl)cn1 | -3 | 44* | 0 | 11 | -5 | 12
CCCN1CCC(NC(=O)Cc2ccc(C)cc2)CC1 | -6 | -7 | -23 | -6 | 6 | -1
CCN(C(=O)COC(=O)c1ccc([N+](=O)[O-])o1)C1CCCCC1 | 0 | 1 | -5 | 29* | -10 | 2
CCC(c1nnnn1-c1ccc2c(c1)OCCO2)N1CCN(c2ccccn2)CC1 (stereo not drawn) | -8 | / | / | / | 11 | 2
O=C(NCc1ccco1)NC(=O)c1csc([N+](=O)[O-])c1 | -3 | 7 | -17 | 26 | -17 | 1
COc1ccc(N2C(=O)CC(NCc3cccc(F)c3)C2=O)cc1 (stereo not drawn) | -2 | -3 | -6 | 26 | -4 | 14
CC(C)c1ccc(NC(=O)CSC(C)c2nc3ccccc3c(=O)[nH]2)cc1 (stereo not drawn) | -2 | -5 | 2 | 63* | 4 | 2
CCOc1ccc(S(=O)(=O)N2CCN(c3ccc(C)cc3C)CC2)cc1 | / | 27* | -18 | 9 | 18 | 7
CCOC(=O)C1=C(COC(=O)/C=C/c2ccccc2F)NC(=O)NC1C (stereo not drawn) | -1 | -16 | 10 | 16 | 56* | 23
O=C(/C=C/c1ccc([N+](=O)[O-])cc1)NCC1CCCO1 (stereo not drawn) | -2 | -12 | -12 | 59* | -19 | -2
CN(C)S(=O)(=O)c1cccc(C(=O)OCC(=O)Nc2sccc2C(N)=O)c1 | -5 | 0 | 14 | 37 | 75* | 41*
SMILES | GalR3 antagonist | CHO parental Ca | OX1R antag-1 | OX1R antag-2 | TAAR1 antag | TAAR1 agonist
O=C(CSc1ccc(-c2cccs2)nn1)NCc1ccccc1Cl | / | -18 | -13 | 70* | / | /
COc1ccccc1CNc1nc(Nc2cccc(-c3cnco3)c2)c2sccc2n1 | -5 | / | / | / | 76* | 2
Nc1nc(Nc2ccccc2F)sc1C(=O)c1ccccc1 | -8 | -22 | -32 | 16 | -15 | 48*
CCOC(=O)c1ccc(NC(=S)N(CCCN2CCCC(C)C2)Cc2ccco2)cc1 (stereo not drawn) | 0 | -11 | -14 | 32 | 0 | 1
COC(=O)CCN(C(=O)c1ccc([N+](=O)[O-])cc1)c1ccccn1 | -1 | -35 | -71 | 34 | -22 | 11
CCOC(=O)c1c(C)[nH]c(C(=O)COC(=O)c2ccc(O)cc2)c1C | -3 | 27* | 10 | 8 | 30 | 7
Cc1cc(C(=O)N/N=C/c2cc(Br)ccc2OC(=O)c2ccccc2)n[nH]1 | 4 | -4 | -23 | 18 | 51* | 13
CC1CN(C(=O)CSc2nc(N)cc(N)n2)CC(C)O1 (stereo not drawn) | -1 | -2 | 3 | -2 | 3 | 1
O=C(CSC1CCc2ccccc21)NNC(=O)Nc1ccc(Cl)cc1 (stereo not drawn) | -5 | / | / | / | 0 | 7
CC(=O)c1cccc(NC(=O)c2ccc(CN3CCc4ccccc4C3)cc2)c1 | -12 | -13 | -20 | 14 | 21 | 3
COc1cc(/C=C2\COC/C(=C\c3cc(OC)c(OC)c(OC)c3)C2=O)cc(OC)c1OC | -1 | / | / | / | 53* | 6
COc1ccc(CN(C(=O)CSc2nnc(-c3c[nH]c4ccccc34)o2)c2ccc(F)cc2)cc1OC | -5 | 35* | 34 | 81* | 82* | 26
Cc1cc(NC(=O)COC(=O)c2cc([N+](=O)[O-])ccc2N2CCOCC2)ccc1Br | -8 | 7 | -18 | 37* | 13 | 2
Cc1cc(C(C)(C)C)oc1C(=O)N(CC(=O)NC1CCCC1)Cc1ccccc1Cl | -7 | 25 | 105* | 89* | 33 | 11
COc1ccc(NS(=O)(=O)c2ccc3c(c2)N(C(C)=O)CCO3)cc1 | -6 | -7 | -20 | 10 | -20 | 17
CCCCCCCCN1C(=O)[C@H](CC(=O)NCCCC)C[C@@]2(C(=O)OCC)CCCC=C12 | 2 | / | / | / | -14 | -2
COC(C(=O)N1CCC(n2nccc2NC(=O)C2CC2)CC1)c1ccccc1 (stereo not drawn) | 3 | -12 | -4 | 20 | -18 | 2
